Screening results as filed in PubChem BioAssay.
Most compounds without a hit are left out; they make up all but 2.7% or so of the library.
CSN inh – CSN deneddylation inhibition | Purified CSN, SCF-Nedd8-OG deneddylation, fluorescence polarization | inhibition, % at 12.5 µM | 360,000 compounds, 0.38% hits;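 active means pattern-corrected inhibition above about 35%, with an unprinted fluorescence ratio check between 0.5 and 1.5, limit read from the data, passing the limit was not always enough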
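Test system: purified human Csn5 enzyme expressed in HEK293T cells. Amount: 0.24 nM enzyme. Reagent: SCFSkp2-Nedd8OG substrate at 10 nM final. Schedule: 90 min incubation of compound, enzyme and substrate at room temperature. Detection: fluorescence polarization. Read-out: % inhibition of substrate cleavage by Csn5.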
TPT1 inhibitor – blocks Candida albicans tRNA 2'-phosphotransferase; recombinant caTPT1, FP RNA substrate dephosphorylation; 300,000 compounds, 0.81% hits; inhibition, % at 5 µM;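 active means inhibition above the mean of all tested compounds plus 3 SD, set per screening campaign, cut at about 24% in these data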
HNF4A DNA FP – change in binding of human HNF4 alpha to DNA | activity change, % at 10 µM | HNF4a-FITC DNA binding, fluorescence polarization, 1 h | AID 1224865 | 360,000 compounds, 0.3% hits | P41235; in the data active means activity change above about 30%, passing the limit was not always enough
PP1 counter – counter-screen for PP5 inhibitors: inhibitors of human PP1-alpha; inhibition, % at 6.7 µM; purified PP1alpha, OMFP fluorescence; P62136; 320,000 compounds, 0.9% hits; AID 2235;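 active means inhibition above the mean inhibition of all tested compounds plus 3 SD, computed separately for each screening campaign, cut at about 15% in these data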
Rpn11 inh – Rpn11 (human) deubiquitinase inhibition; O00487; human 26S proteasome, Ub4-pepOG fluorescence polarization; 20S core pre-blocked with epoxomicin; inhibition, % at 20 µM; 360,000 compounds, 0.59% hits;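 active means inhibition at 20 µM, scaled to each plate's controls, above about 33%, limit read from the data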
NadD block – blocks S. aureus nicotinate mononucleotide adenylyltransferase; purified NadD enzyme, colorimetric absorbance read-out; inhibition, % at 20 µM; 360,000 compounds, 0.78% hits; in the data active means inhibition above about 26%
Rpn11 inh conf – Rpn11 inhibition confirmation, single concentration; shares compounds with Rpn11 inh; purified human 26S proteasome, Ub4-pepOG fluorescence polarization; proteasome pretreated with epoxomicin; inhibition, % at 20 µM; 1,900 compounds, 29% hits; AID 602318
MMP-2 counter – counter-screen for RPN11 inhibitors: inhibition of human MMP-2; AID 602330; inhibition, % at 20 µM; recombinant MMP-2, FRET peptide cleavage fluorescence; shares compounds with Rpn11 inh; 1,900 compounds, 4% hits;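 further: human MMP-2 activated beforehand with APMA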
Thrombin inh – blocks bovine thrombin, flagging nonselective RPN11 hits. shares compounds with Rpn11 inh. bovine thrombin cleavage of Ub4-pepOG, fluorescence polarization. inhibition, % at 20 µM. 1,900 compounds, 13% hits;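 active means mean inhibition at least 40% at 20 µM, or signal 3 deviations below plate average, so some actives read negative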
Of the large screens only hits and unclear results are named; the others gave an inactive call (follow-up assays come after a bar, where shown). Unless noted, no stated cut-off is given here; in the data, active means inhibition above about 40%; inactive means the rest.

O=C(CCc1nc2sc3c(c2c(=O)[nH]1)CCCC3)N1CCN(c2ccccc2)CC1	none
COCCN(C(=O)COC(=O)c1ccc(C)s1)c1c(N)n(Cc2ccccc2)c(=O)[nH]c1=O	none
C=CC(=C)CC(NC)c1ccccc1 (centres undefined)	CSN inh 47.4, Rpn11 inh 50.1 | Rpn11 inh conf inactive | MMP-2 counter inactive | Thrombin inh inactive
O=[N+]([O-])c1ccc(O)c(/C=N/NC2=NS(=O)(=O)c3ccccc32)c1	Rpn11 inh 49 | Rpn11 inh conf 90 | MMP-2 counter inactive | Thrombin inh inactive
O=C(COC(=O)Cc1ccsc1)NCc1ccccc1	Rpn11 inh 39.3 | Rpn11 inh conf inactive | MMP-2 counter inactive | Thrombin inh inactive
O=C(/C=C/c1ccc([N+](=O)[O-])cc1)c1ccccc(=O)c1O	Rpn11 inh 42 (no result: TPT1 inhibitor, PP1 counter) | Rpn11 inh conf inactive | MMP-2 counter inactive | Thrombin inh inactive
CC(C)(CNC(=O)c1cccc(F)c1)CNC(=O)c1cccc(F)c1	none
COc1ccccc1NS(=O)(=O)c1cccc(C(=O)N/N=C/c2ccc([N+](=O)[O-])o2)c1	none (no result: TPT1 inhibitor, PP1 counter)
COc1cccc(N(C(=O)c2cccs2)c2nc3ccccc3s2)c1	Rpn11 inh 111.0 | Rpn11 inh conf inactive | MMP-2 counter inactive | Thrombin inh inactive
Cc1ccccc1NC(=O)c1cc(C(=O)c2cc(Cl)ccc2O)cn(-c2ccccc2C)c1=O	Rpn11 inh 47 | Rpn11 inh conf inactive | MMP-2 counter inactive | Thrombin inh inactive
CCNc1c(NS(=O)(=O)c2ccc([N+](=O)[O-])cc2)c(=O)oc2ccccc12	none
CCc1cccc(C)c1NC(=O)C1C2CCC(O2)C1C(=O)O (centres undefined)	none
O=C(NN=C1c2ccccc2-c2ccccc21)c1ccccn1	Rpn11 inh 94 | Rpn11 inh conf 60 | MMP-2 counter inactive | Thrombin inh inactive
CCc1cc(CNC(=O)C2CCC(=O)N(CCc3ccc(OC)cc3)C2)on1 (centres undefined)	HNF4A DNA FP 39, Rpn11 inh 85 | Rpn11 inh conf inactive | MMP-2 counter inactive | Thrombin inh inactive
COc1ccc(NC(=O)C2(C)Cc3c(-c4ccc(N(C)C)cc4)ccnc3O2)cc1OC (centres undefined)	none (no result: TPT1 inhibitor, PP1 counter)
COc1ccc(C(C#N)=Cc2ccccc2OC)cc1	none (no result: TPT1 inhibitor, PP1 counter)
Cc1cc(C(=O)COC(=O)c2ccccc2O)c(C)n1CC1CCCO1 (centres undefined)	none (no result: TPT1 inhibitor)
COc1ccc(CNC(=O)[C@H](Cc2ccccc2)NC(=O)CC[C@H]2O[C@@H](n3ccc(=O)[nH]c3=O)[C@H](O)[C@@H]2O)cc1	none (no result: TPT1 inhibitor, PP1 counter)
O=C1CS(=O)(=O)N(Cc2ccccc2F)c2ccc(Br)cc21	Rpn11 inh 50 (no result: TPT1 inhibitor, PP1 counter) | Rpn11 inh conf inactive | MMP-2 counter inactive | Thrombin inh inactive
C=CC1=C(C(=O)O)N2C(=O)C(NC(=O)Cc3ccccc3)C2SC1 (centres undefined)	CSN inh 54, Rpn11 inh 138 | Rpn11 inh conf inactive | MMP-2 counter inactive | Thrombin inh inactive
O=C(CN(C(=O)c1csnn1)c1ccc2c(c1)OCCO2)NCc1ccc(F)cc1	Rpn11 inh 48 | Rpn11 inh conf inactive | MMP-2 counter inactive | Thrombin inh inactive
Cc1nc(NC(=O)/C=C/c2ccccc2)sc1C(=O)Nc1ccc(Cl)cc1	none
Cc1nc(N)sc1-c1csc(Nc2ccc(S(N)(=O)=O)cc2)n1	Rpn11 inh 41 (no result: TPT1 inhibitor, PP1 counter) | Rpn11 inh conf inactive | MMP-2 counter inactive | Thrombin inh inactive
CCN1/C(=C\C=C2\C(=O)N(c3ccccc3)C(=S)N2C)Sc2ccccc21	Rpn11 inh 48 (no result: TPT1 inhibitor, PP1 counter) | Rpn11 inh conf inactive | MMP-2 counter inactive | Thrombin inh inactive
Cc1nn(-c2ccccc2)c2[nH]c(=O)c(CNCc3ccc4c(c3)OCO4)cc12	none
O=C1C(=Cc2cn(-c3ccccc3)nc2-c2ccc(OCc3ccc(Cl)cc3)cc2)SC(=S)N1CCS(=O)(=O)O	CSN inh 80, Rpn11 inh 116, NadD block 60 (no result: TPT1 inhibitor, PP1 counter) | Rpn11 inh conf 104 | MMP-2 counter 65 | Thrombin inh 183
